PMI activator = activators of human PMI, primary screen, biochemical, fluorescence intensity, near-Km mannose 6-phosphate; Mannose-6-phosphate isomerase (Homo sapiens), P34949; AID 1214, 2008; actives 0.005% (n = 190,000); activation factor at 20 µM; purified human PMI, coupled resazurin fluorescence, 20 min; stronger effect = higher value; 1 = vehicle control, 0 substrate-free wells;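 active = activation factor of 2 or more at 20 µM, relative to plate controls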
Target sequence (P34949 whole entry, looked up): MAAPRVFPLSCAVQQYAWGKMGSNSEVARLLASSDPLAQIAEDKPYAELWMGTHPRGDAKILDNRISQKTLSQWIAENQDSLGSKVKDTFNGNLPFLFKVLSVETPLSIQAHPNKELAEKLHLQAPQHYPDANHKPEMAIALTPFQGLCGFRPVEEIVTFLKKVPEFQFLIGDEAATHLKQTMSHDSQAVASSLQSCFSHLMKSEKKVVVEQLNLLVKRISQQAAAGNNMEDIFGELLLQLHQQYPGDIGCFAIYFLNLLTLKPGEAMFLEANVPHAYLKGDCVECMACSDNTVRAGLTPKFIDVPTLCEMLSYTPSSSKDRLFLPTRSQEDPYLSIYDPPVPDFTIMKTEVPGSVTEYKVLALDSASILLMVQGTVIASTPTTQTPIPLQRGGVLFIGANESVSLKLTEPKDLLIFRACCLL
PMI act hi M6P = human PMI activators, high substrate, primary screen, biochemical, fluorescence intensity, near-saturating mannose 6-phosphate | Mannose-6-phosphate isomerase (Homo sapiens), P34949 | coupled PMI enzyme assay, resazurin fluorescence, 20 min; stronger effect = higher value; 1 = untreated enzyme, 0 = substrate-free blank | activation factor at 20 µM | actives 0.34% (n = 190,000);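 active = activation factor of 2 or more at 20 µM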
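Test system: Human PMI in coupled enzyme assay | Input: 15 ng/mL PMI | Medium: HEPES-buffered pH 7.4 with magnesium and detergent | Compound: One concentration, 20 µM, in 1% DMSO | Incubation: Enzyme reaction with compound 20 min at room temperature | Detection: Diaphorase-driven resazurin-to-resorufin fluorescence, excitation 544, emission 590 nm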
WT yeast gro inh = growth inhibition of WT strain, primary screen, mitochondrial fusion inhibitor project, WT and mutant strains, chemical genetic; mitochondrial fusion phenotypic screen; inhibition, % at 10 µM; actives 2.1% (n = 190,000); AID 1362, 2008; in the data active = inhibition above about 58%; tested in S. cerevisiae
Lmaj promast = Leishmania major promastigote growth inhibition, primary screen; Leishmania major promastigotes, resazurin fluorescence viability; actives 9% (n = 200,000); inhibition, % at 10 µM; in the data active = inhibition above about 50%;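 also: promastigotes grown with compound for 44 hours at 28 °C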
Rad51 HR inh = human RAD51 strand exchange inhibitors, primary screen, biochemical, fluorescence; DNA repair protein RAD51 homolog 1 (Homo sapiens), Q06609; hRad51 DNA strand exchange, fluorescence dequenching; inhibition, % at 10 µM; actives 0.085% (n = 200,000); AID 1385, 2008;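 active = inhibition above 40% at the single screening dose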;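 also: 0% = DMSO control wells and 100% = blanks with heterologous ssDNA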
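Material: human Rad51–ssDNA filaments; Probe or stimulus: labelled 47-mer dsDNA for strand exchange; Doses: single 10 µM dose; Incubation: 37 °C 15-min filament assembly, 30-min compound preincubation, 15-min exchange; Technique: FRET fluorescence dequenching, excitation 485 nm, emission 520 nm; Measure: Fluorescence-based percent inhibition, control- and blank-normalised; Benchmarks: plate control and blank wells.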
m-calpain inh = inhibitors of pig calpain II, primary screen, biochemical, fluorogenic peptide substrate, 1536-well | inhibition, % at 16 µM | actives 0.37% (n = 220,000) | purified calpain II, 30 min | AID 1236, 2008;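 active = inhibition above about 50%, limit read from the data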
Numbers without * were called inactive. An excerpt weighted towards active compounds, which were near 9.8% of everything screened.

Screening c1ccc(-c2nc(NCC3CCCO3)c3ccccc3n2)nc1 (stereo not drawn) returned PMI activator 0.8, PMI act hi M6P 0.8, WT yeast gro inh 18, Lmaj promast 100*, Rad51 HR inh 4 and m-calpain inh 11.
`COc1ccc(N=C2C(=O)Nc3ccccc32)cc1` gave PMI activator 0.9, PMI act hi M6P 0.6, WT yeast gro inh -8, Lmaj promast 100*, Rad51 HR inh -1 and m-calpain inh 3.
For CC1CCCCN1C(=O)C1CCCCN1S(=O)(=O)c1cccc([N+](=O)[O-])c1 (stereo not drawn) the results were Rad51 HR inh 6 and m-calpain inh -3.
`O=C(O)c1cn(Cc2ccccn2)c(=O)c2ccccc12` gave PMI activator 1.2, PMI act hi M6P 1.1, WT yeast gro inh -5, Lmaj promast -7, Rad51 HR inh -2 and m-calpain inh -33.
Screening CC(C)C(c1nnnn1Cc1cccs1)N1CCN(C(=O)c2ccco2)CC1 (stereo not drawn) returned WT yeast gro inh -14, Lmaj promast 7, Rad51 HR inh 3 and m-calpain inh -8.
COc1ccc(CN2CCN(c3ccccn3)CC2)cc1OCc1ccccc1 was read as PMI activator 0.8, PMI act hi M6P 0.9, WT yeast gro inh 13, Lmaj promast 72*, Rad51 HR inh -3 and m-calpain inh -13.
For Cc1cc(NC(=O)COC(=O)C2CCC(=O)N2)c([N+](=O)[O-])cc1C (stereo not drawn) the results were PMI activator 1, PMI act hi M6P 1, WT yeast gro inh -5, Lmaj promast -6, Rad51 HR inh 23 and m-calpain inh -35.
For c1ccc(OCCOCCN2CCc3ccccc3C2)cc1 the results were PMI activator 1.1, PMI act hi M6P 1.2, WT yeast gro inh -11, Lmaj promast 98*, Rad51 HR inh 11 and m-calpain inh -16.
Screening O=C(/C=C/c1ccc(Br)o1)Nc1nccs1 returned PMI activator 1.6, PMI act hi M6P 2*, WT yeast gro inh 5, Lmaj promast -8, Rad51 HR inh 2 and m-calpain inh -38.
For Cc1cc(-c2ccccc2)nc2cc(C(=O)NCCCn3ccnc3)nn12 the results were PMI activator 1, PMI act hi M6P 1, WT yeast gro inh 1, Lmaj promast 1, Rad51 HR inh 7 and m-calpain inh -128.
Screening CCCOc1ccc(CSC2=NCCN2)cc1[N+](=O)[O-] returned PMI activator 1, PMI act hi M6P 1, WT yeast gro inh 5, Lmaj promast 57* and m-calpain inh 26.
`Cc1ccc(OCCOCCN(C)C)c(Cl)c1` gave PMI activator 1, PMI act hi M6P 1.1, WT yeast gro inh 3, Lmaj promast 85*, Rad51 HR inh -1 and m-calpain inh 12.
For CCN(CC)S(=O)(=O)c1cccc(N=NC2=C(O)CCCC2=O)c1 the results were PMI activator 1, PMI act hi M6P 1, WT yeast gro inh -15, Lmaj promast 61*, Rad51 HR inh -3 and m-calpain inh -3.
`CC1(C)CC(CCN(Cc2ccccc2)C(=O)c2ccco2)(c2ccccc2)CCO1` (stereo not drawn) gave PMI activator 0.9, PMI act hi M6P 1, WT yeast gro inh 63*, Lmaj promast 30, Rad51 HR inh 6 and m-calpain inh 6.
Screening Cc1cc(C)nc(SCC(=O)N/N=C/c2cccc([N+](=O)[O-])c2)n1 returned PMI activator 0.8, PMI act hi M6P 0.8, WT yeast gro inh -24, Lmaj promast 2, Rad51 HR inh -12 and m-calpain inh 2.
`CCOC(=O)c1c(CNCCN(CC)CC)n(C)c2cc(Br)c(OC)cc12` gave PMI activator 1, PMI act hi M6P 1, WT yeast gro inh 5, Lmaj promast 100*, Rad51 HR inh 18 and m-calpain inh -3.

Screening results (PubChem BioAssay)
